OX1R antag-1: antagonists of human orexin 1 receptor (OX1R); O43613; AID 485270; inhibition, % at 6.6 µM; actives 1.8% (n = 330,000); OX1R-expressing cells, FRET antagonist read-out; in the data active means inhibition mostly above about 38%, no sharp cut-off; inactive means mostly below about 40%;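 further: 0% = agonist challenge alone and 100% = reference antagonist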
GPR7 antag: blocks human GPR7 receptor signaling | P48145 | GPR7-expressing cells, fluorescence antagonist assay | inhibition, % at 4.4 µM | actives 1.1% (n = 290,000) | AID 1861; in the data active means inhibition above about 16%, passing the limit was not always enough;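 further: cells stimulated with the agonist NPW; 0% = agonist with vehicle and 100% = vehicle without agonist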
TRPN1 ag: activates the zebrafish TRPN1 channel. HEK293 zebrafish TRPN1-YFP, Fluo-8 calcium fluorescence; 100% = response to 87 µM carbachol. activation, % at 3 µM. actives 0.18% (n = 220,000). AID 1424;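 active means activation above its plate's cutoff, the mean activation of test wells on that plate plus 3 SD, cut at about 19% in these data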;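 further: 0% = DMSO alone and 100% = 87 µM carbachol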
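Material – zebrafish TRPN1-YFP in HEK293 cells · Doses – 3 µM single point · Schedule – dye 1 h 37 °C plus 30 min RT · Signal – Fluo-8 calcium fluorescence, excitation 470-495 nm, emission 515-575 nm · Read-out – % activation versus carbachol response · Control set – carbachol high, DMSO low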
OX1R antag-2: blocks the human orexin 1 receptor; O43613; CHO/OX1R cells, Fluo-8 calcium fluorescence, orexin A; inhibition, % at 5 µM; actives 0.43% (n = 330,000);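 active means inhibition above its plate's threshold, mean inhibition of all tested compounds on the plate plus 3 SD, cut at about 37% in these data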;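 further: 0% = orexin A challenge wells and 100% = SB-334867-A antagonist wells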
CHO parental Ca: counter-screen: ATP calcium response change in parental CHO cells | parental CHO-K1, ATP-induced calcium, Fluo-8 fluorescence | inhibition, % at 5.6 µM | actives 0.63% (n = 330,000) | AID 463079;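 active means inhibition above that plate's mean sample inhibition plus 3 SD, cut at about 26% in these data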;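 further: 0% = ATP-challenged DMSO wells and 100% = DMSO wells without ATP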
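Test system: parental CHO cells; detection: calcium-sensitive Fluo-8 fluorescence; evaluation: percent inhibition of calcium signal; also added: ATP as calcium-mobilizing challenge; repeats: one well per compound; control set: ATP-challenged DMSO wells low, unchallenged DMSO wells high; compound: single nominal dose of 5.6 µM per compound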
TRPML3 ag: activates the human TRPML3 channel; Q8TDD5; activation, % at 3 µM; actives 0.29% (n = 220,000); HEK293 TRPML3-YFP, Fluo-8 calcium fluorescence; 100% = the carbachol control signal;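 active means activation above its plate's cutoff, the mean activation of the plate's test wells plus 3 SD, cut at about 12% in these data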;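 further: 0% = DMSO only wells and 100% = carbachol wells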
Target sequence (Q8TDD5 whole entry, looked up): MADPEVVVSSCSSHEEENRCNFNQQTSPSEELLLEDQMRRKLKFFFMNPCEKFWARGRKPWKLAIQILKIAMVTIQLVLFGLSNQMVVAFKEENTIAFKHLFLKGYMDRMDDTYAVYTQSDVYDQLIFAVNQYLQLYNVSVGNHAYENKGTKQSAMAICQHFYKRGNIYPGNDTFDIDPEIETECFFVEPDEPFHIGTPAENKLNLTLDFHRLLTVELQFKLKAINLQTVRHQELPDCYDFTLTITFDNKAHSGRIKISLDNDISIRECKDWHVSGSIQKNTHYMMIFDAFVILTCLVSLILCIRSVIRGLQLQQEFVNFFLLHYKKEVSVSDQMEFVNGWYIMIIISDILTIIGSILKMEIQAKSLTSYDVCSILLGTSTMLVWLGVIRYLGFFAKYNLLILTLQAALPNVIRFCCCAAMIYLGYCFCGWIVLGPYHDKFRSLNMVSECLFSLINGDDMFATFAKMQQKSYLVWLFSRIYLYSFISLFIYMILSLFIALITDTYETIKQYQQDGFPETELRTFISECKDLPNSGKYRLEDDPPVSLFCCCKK
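Test system: TRPML3-YFP stable HEK293 cells. Doses: single point at 3 µM. Incubation: dye loading 1 h 37 °C then 30 min ambient, 125 s read. Signal: Fluo-8 calcium dye fluorescence, ex 470-495, em 515-575 nm. Measure: percent activation from peak-to-basal fluorescence ratio, scaled between DMSO and carbachol.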
Numbers without * were called inactive; · = not tested or not shown; ! = not active in a repeat. Sampled rows, rich in hits. Any-hit rate of the full collection: about 3.2%.

SMILES	OX1R antag-1	GPR7 antag	TRPN1 ag	OX1R antag-2	CHO parental Ca	TRPML3 ag
Cc1ccc(NC(=O)CNC(=O)c2ccco2)nc1	12	-11	·	4	10	·
CCOC(=O)c1sc(NC(=O)Nc2ccccc2)cc1C	61*	13	10	28	22	7
C=CCSC(=S)NC1CCS(=O)(=O)C1 (centres undefined)	11	-3	1	-5	-11	1
CCOC(=O)N1CCN(C(=O)CS(=O)(=O)c2cn(Cc3ccc(F)cc3)c3ccccc23)CC1	62*	·	·	17	-9	·
Cc1cc(C)c(S(=O)(=O)Nc2cc(SCC(=O)O)c(O)c3ccccc23)cc1C	58*	-11	1	-15	-17	1
COc1ccc(Cc2nc3ccc(C(=O)NCCc4ccncc4)cc3o2)cc1OC	15	-4	·	-8	-18	·
O=C(COc1ccccc1/C=C1\SC(=O)NC1=O)Nc1ccc(F)cc1	77*	3	0	-22	-4	0
Oc1ccc(N=Nc2ccc3c(c2)OCCO3)c2cccnc12	21	-6	-1	48*	45*	0
O=C(Nc1ccccc1)Nc1ccccc1NS(=O)(=O)c1cccs1	30	-4	1	-26	1	1
Cc1cccnc1Nc1ncnc(N)c1[N+](=O)[O-]	13	-1	0	-7	1	0
Cc1nn(Cc2c(Cl)cccc2Cl)c(C)c1NC(=O)/C=C/c1cnn(C)c1C	56*	1	0	6	-5	-1
Cc1ccc(S(=O)(=O)n2ccc3c(OCCOCCNCc4ccc(F)cc4)cccc32)cc1	-1	24	·	25	39*	·
NC(=S)NNC(=O)C12CC3CC(CC(C3)C1)C2	13	10	29*	29	27	3
O=C1c2ccc3c4c(ccc(c24)C(=O)N1NC(=O)C(F)(F)F)CC3	22	-6	-1	0	-6	0
O=C(COc1ccc(Nc2ccccc2)cc1)Nc1ccncc1	18	·	·	19	37*	·
COCCNC(=O)CCC(=O)NNc1nc2ccccc2c2nc(-c3ccccc3)nn12	72*	-15	2	6	-3	1
CCCC1Oc2ccccc2C(=O)N(CC(=O)c2ccc3c(c2)OCCO3)C1=O (centres undefined)	12	-7	·	-12	-17	·
N/C(=N\OC(=O)c1ccc([N+](=O)[O-])cc1)c1cccnc1	30	-13	-2	-9	-14	1
CC(C)=CCc1c(-c2ccc(O)cc2O)oc2cc3c(c(O)c2c1=O)C=CC(C)(C)O3	17	·	·	0	5	·
COc1ccc(N=Nc2ccc(O)c3ncccc23)cc1	21	-7	-3	33	51*	0
C/C(=N\NC(=O)c1ccccc1F)c1cccc(NC(=O)c2ccc(C)cc2)c1	7	-13	·	-23	-9	·
O=C(Nc1cc(Cl)cc(Cl)c1)Nc1cnccn1	39	0	·	30	36*	·
Cc1cc(C)n(CCc2nc(-c3cc4ccccc4o3)cs2)n1	55	-5	3	55*	38*	1
CN(C)C(=O)c1cc(C(=O)Cc2ccccc2)c[nH]1	0	5	·	-11	0	·
Cc1nc2ccc(N=NC3=C(O)CC(C)(C)CC3=O)cc2s1	62*	10	-1	11	-8	0
SMILES	OX1R antag-1	GPR7 antag	TRPN1 ag	OX1R antag-2	CHO parental Ca	TRPML3 ag
CCSc1oc(-c2ccccc2)nc1S(=O)(=O)c1ccccc1	11	-5	-1	-3	-15	0
CNC(=O)COC(=O)c1ccc2c(c1)S(=O)(=O)c1ccccc1C2=O	74*	-11	·	-8	-12	·
CC(=O)Nc1ccc2nc(CN3CCN(Cc4ccc(F)cc4)C(CCO)C3)ccc2c1 (centres undefined)	5	-19	2	-25	-12	1
O=C(CSc1nnc(NC2CC2)s1)c1ccc[nH]1	3	·	·	-8	-7	·
Cc1nnc(SCc2nnc(-c3cccs3)o2)s1	10	8	1	-17	-4	0
CN1CCN(CCCNC(=O)CCC(=O)N2CCOc3ccccc32)CC1	-1	-6	·	-24	1	·
NC(=O)c1ccsc1NC(=O)COC(=O)CNC(=O)c1ccc(Cl)cc1	7	·	·	-30	-24	·
CC(C)(C)NC(=O)COC(=O)c1ccc(O)cc1	16	16*	0	-1	-5	1
Cc1sc2ncnc(NCC(O)c3ccccc3)c2c1C (centres undefined)	28	2	·	20	43*	·
CCOC(=O)c1c(NC(=S)Nc2ccccc2)sc(C)c1C	38*	-5	0	-37	2	0
COc1ccc(S(=O)(=O)N2CCCCC2)cc1NC(=O)CNc1ccccc1C(C)=O	-2	·	·	-6	-8	·
COC(=O)[C@@H](NCc1cccc(CN([C@H](C(=O)OC)C(C)C)S(C)(=O)=O)c1)C(C)C	59	-11	·	4	-7	·
CC(C)(C)n1c(O)c2ccc(C(=O)N=NC(=O)c3ccccc3)cc2c1O	15	-9	·	-12	-13	·
CCN(CC)CCNC(=O)c1ccc2c(c1NCCO)C(=O)c1ccccc1C2=O	89*	-4	1	-20	-15	0
CC(=O)Nc1cccc(OCc2cnc(Cl)s2)c1	2	20*	0	-9	7	0
CC(=O)Nc1ccc(NC(=O)[C@@H](NC(=O)c2ccccc2F)C(C)C)cc1	-8	-8	·	-20	-14	·
Cc1cccc(C)c1NC(=O)CNC(=O)CCCN1C(=O)c2cccc3cccc(c23)C1=O	18	·	·	-34	-26	·
COc1ccc(CNc2cccc3[nH]c(C(F)(F)F)nc23)cc1OC	3	0	·	-7	-1	·
CCOc1ccc(-c2nn3c(-c4ccccc4)nnc3s2)cc1	64*	-12	0	-1	-14	0

High-throughput results as filed in PubChem BioAssay.
